{
  "source": "ChEMBL document CHEMBL1130075",
  "about": "“(2-Methyl-5-(methylsulfonyl)benzoyl)guanidine Na+/H+ antiporter inhibitors” (J Med Chem, 1997)",
  "data": [
    {"target": "Sodium/hydrogen exchanger (Oryctolagus cuniculus, UniProt P23791+P50482+P26432)", "experiment": "Inhibition of 5-N-(ethyl isopropyl)-amiloride[EIPA]-sensitive Na+ uptake into acidified rabbit erythrocytes.", "type": "functional", "method_in_brief": "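Rabbit blood (heparinized) red cells, washed, acidified in pH 6.2 KCl buffer with ouabain, 10 min 37 °C; internal pH clamped with 200 μM DIDS and 1 mM acetazolamide, 30 min 37 °C. Uptake 5 min at 37 °C in pH 8.0 buffer with 10 mM NaCl plus ²²Na tracer, 1% DMSO. Triplicates; counts with 10 μM EIPA subtracted; IC50 by nonlinear fit.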", "units": {"IC50": "nM"}, "values": [
      {"smiles": "CCCSc1cc(C)c(C(=O)N=C(N)N)cc1S(C)(=O)=O", "IC50": 6.8},
      {"smiles": "CS(=O)(=O)c1cc(C(=O)N=C(N)N)ccc1-n1cccn1", "IC50": 160},
      {"smiles": "CS(=O)(=O)c1cc(C(=O)N=C(N)N)ccc1C(F)(F)F", "IC50": 140},
      {"smiles": "CC(C)c1ccc(C(=O)N=C(N)N)cc1S(C)(=O)=O", "note": "[CARIPORIDE]", "IC50": 26},
      {"smiles": "Cc1cc(-n2cccc2)c(S(C)(=O)=O)cc1C(=O)N=C(N)N", "note": "[ENIPORIDE]", "IC50": 8}
    ]}
  ]
}
